Assay results published in ChEMBL document CHEMBL4196209, “Validation of Matrix Metalloproteinase-9 (MMP-9) as a Novel Target for Treatment of Diabetic Foot Ulcers in Humans and Discovery of a Potent and Selective Small-Molecule MMP-9 Inhibitor That Accelerates Healing” (J Med Chem, 2018).
Calls of active or inactive are those of the source. No cut-off for these calls is given here.

Experiments:
[1] = biological target: T1, Interstitial collagenase (Homo sapiens) (UniProt P03956); experiment: Inhibition of human recombinant MMP1 catalytic domain at 100 uM using Mca-Lys-Pro-Leu-Gly-Leu-Dpa-Ala-Arg-NH2 substrate
T1 sequence (whole entry): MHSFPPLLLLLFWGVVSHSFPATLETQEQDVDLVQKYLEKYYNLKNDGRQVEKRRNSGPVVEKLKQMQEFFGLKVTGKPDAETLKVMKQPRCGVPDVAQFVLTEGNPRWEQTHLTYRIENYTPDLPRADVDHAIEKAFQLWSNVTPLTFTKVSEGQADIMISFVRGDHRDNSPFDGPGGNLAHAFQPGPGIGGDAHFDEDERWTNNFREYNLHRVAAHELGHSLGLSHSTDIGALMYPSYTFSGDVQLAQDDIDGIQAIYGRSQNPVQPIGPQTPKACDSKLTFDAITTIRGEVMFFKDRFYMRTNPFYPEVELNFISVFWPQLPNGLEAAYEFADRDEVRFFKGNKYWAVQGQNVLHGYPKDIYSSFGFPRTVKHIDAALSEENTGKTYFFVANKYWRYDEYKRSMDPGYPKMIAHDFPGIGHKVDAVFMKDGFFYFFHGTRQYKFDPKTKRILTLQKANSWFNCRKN
Method in brief: (§1)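 Fluorogenic continuous assay of recombinant enzymes; Mca-KPLGL-Dpa-AR-NH2 substrate for MMP-1, MMP-8, ADAM10; Mca-PLAQAV-Dpa-RSSSR-NH2 for ADAM9; MOCAc-PLGL-A2pr(Dnp)-AR-NH2 for MMP-2, MMP-9, MMP-14 with Km determined beforehand. Inhibitor stocks 10 mM in DMSO; duplicates, repeated three times; Ki for slow-binding inhibitors from koff/kon.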

[2] = biological target: 72 kDa type IV collagenase (Homo sapiens, UniProt P08253); experiment: Slow binding inhibition of human recombinant MMP2 using MOCAc-Pro-Leu-Gly-Leu-A2pr(Dnp)-Ala-Arg-NH2 substrate; method in brief: as §1
[3] = biological target: Stromelysin-1 (Homo sapiens) (UniProt P08254); experiment: Inhibition of human recombinant MMP3 catalytic domain at 100 uM using MOCAc-Arg-Pro-Lys-Pro-Val-Glu-Nva-Trp-Arg-Lys(Dnp)-NH2 substrate
[4] = biological target: T2, Matrilysin (Homo sapiens) (UniProt P09237); experiment: Inhibition of human recombinant MMP7 at 100 uM using MOCAc-Pro-Leu-Gly-Leu-A2pr(Dnp)-Ala-Arg-NH2 substrate
T2 sequence (whole entry): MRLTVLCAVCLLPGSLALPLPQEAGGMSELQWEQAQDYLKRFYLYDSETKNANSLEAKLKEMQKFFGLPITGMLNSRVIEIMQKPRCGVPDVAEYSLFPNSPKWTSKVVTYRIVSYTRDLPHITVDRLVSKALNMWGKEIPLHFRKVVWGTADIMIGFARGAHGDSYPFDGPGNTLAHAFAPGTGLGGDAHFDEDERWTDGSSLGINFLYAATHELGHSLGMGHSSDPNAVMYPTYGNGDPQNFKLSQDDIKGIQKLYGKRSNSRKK

[5] = biological target: Matrix metalloproteinase-14 (Homo sapiens, UniProt P50281); experiment: Slow binding inhibition of human recombinant MMP14 catalytic domain using MOCAc-Pro-Leu-Gly-Leu-A2pr(Dnp)-Ala-Arg-NH2 substrate; method in brief: as §1
[6] = biological target: T3, Disintegrin and metalloproteinase domain-containing protein 9 (Homo sapiens) (UniProt Q13443); experiment: Inhibition of human recombinant ADAM9 at 100 uM using Mca-Pro-Leu-Ala-Gln-Ala-Val-Dpa-Arg-Ser-Ser-Ser-Arg-NH2 substrate; method in brief: as §1
T3 sequence (whole entry): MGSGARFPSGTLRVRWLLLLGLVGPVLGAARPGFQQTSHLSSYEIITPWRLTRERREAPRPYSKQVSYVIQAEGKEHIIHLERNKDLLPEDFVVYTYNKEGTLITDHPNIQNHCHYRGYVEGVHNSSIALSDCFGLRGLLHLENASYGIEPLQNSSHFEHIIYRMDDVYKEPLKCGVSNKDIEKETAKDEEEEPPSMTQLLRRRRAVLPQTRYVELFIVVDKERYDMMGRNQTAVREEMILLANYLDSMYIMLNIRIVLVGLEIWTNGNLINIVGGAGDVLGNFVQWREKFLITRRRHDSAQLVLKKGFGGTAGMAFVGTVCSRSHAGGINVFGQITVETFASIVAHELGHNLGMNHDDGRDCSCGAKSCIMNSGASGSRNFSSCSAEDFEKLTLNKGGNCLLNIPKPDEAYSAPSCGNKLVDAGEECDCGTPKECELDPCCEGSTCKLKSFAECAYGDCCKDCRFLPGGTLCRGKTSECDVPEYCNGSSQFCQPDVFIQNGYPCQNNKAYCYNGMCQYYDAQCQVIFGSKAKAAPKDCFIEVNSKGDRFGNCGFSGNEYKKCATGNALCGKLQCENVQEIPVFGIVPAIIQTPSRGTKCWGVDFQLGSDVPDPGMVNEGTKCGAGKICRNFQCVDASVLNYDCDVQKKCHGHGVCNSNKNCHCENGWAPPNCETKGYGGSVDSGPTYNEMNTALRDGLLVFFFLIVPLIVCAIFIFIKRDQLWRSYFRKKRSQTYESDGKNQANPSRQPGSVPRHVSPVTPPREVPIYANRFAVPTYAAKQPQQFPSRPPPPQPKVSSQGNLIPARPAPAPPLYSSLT

[7] = biological target: T4, Disintegrin and metalloproteinase domain-containing protein 10 (Homo sapiens) (UniProt O14672); experiment: Inhibition of human recombinant ADAM10 at 100 uM using Mca-Lys-Pro-Leu-Gly-Leu-Dpa-Ala-Arg-NH2 substrate; method in brief: as §1
T4 sequence (whole entry): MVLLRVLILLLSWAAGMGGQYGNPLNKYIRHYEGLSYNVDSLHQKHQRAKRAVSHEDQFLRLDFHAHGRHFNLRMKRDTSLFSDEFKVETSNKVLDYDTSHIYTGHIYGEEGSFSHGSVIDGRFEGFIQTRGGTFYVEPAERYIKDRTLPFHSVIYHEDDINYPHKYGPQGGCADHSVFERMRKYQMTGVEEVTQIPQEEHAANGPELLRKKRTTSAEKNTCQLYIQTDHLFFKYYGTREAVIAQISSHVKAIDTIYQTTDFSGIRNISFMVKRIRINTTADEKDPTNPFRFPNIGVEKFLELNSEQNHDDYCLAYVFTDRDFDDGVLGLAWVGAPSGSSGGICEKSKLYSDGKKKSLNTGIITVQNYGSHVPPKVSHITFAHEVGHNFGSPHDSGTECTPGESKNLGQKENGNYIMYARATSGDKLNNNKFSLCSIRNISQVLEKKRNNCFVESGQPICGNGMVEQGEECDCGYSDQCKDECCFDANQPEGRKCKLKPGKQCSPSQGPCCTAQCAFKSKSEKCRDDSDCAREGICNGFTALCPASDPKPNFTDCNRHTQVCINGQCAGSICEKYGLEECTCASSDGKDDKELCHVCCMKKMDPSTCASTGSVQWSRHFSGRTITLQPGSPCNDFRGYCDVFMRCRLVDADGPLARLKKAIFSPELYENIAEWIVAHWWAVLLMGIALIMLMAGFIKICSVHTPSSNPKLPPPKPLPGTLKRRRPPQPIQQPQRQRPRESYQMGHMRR

Mus musculus [8] = experiment: Induction of wound healing in db/db BKS.Cg-Dock7m+/+ Lepr db/J mouse model of full-thickness excision at 50 ug/wound/day for 14 days dosed topically 1 day after wound creation; assay type: functional, organism-based
Method in brief: (§2)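 Female db/db mice (8 weeks, ~40 g) with 8 mm full-thickness dorsal excision wound, Tegaderm-covered; from day 1, 100 µL of 0.5 mg/mL aqueous solution (50 µg/wound/day) or water vehicle topically once daily for 14 days. Wounds measured days 0, 7, 10, 14; cryosections for H&E re-epithelialization and DQ-collagen in-situ zymography, n = 3/group/time point.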

Mus musculus [9] = experiment: Induction of wound healing in db/db BKS.Cg-Dock7m+/+ Lepr db/J mouse model of full-thickness excision assessed as increase in re-epithelialization at 50 ug/wound/day for 14 days dosed topically 1 day after wound creation by H and E staining; assay type: functional, organism-based; method in brief: as §2
Mus musculus [10] = experiment: Inhibition of MMP9 activity in db/db BKS.Cg-Dock7m+/+ Lepr db/J mouse model of full-thickness excision using DQ-gelatin substrate at 50 ug/wound/day for 14 days dosed topically 1 day after wound creation by in-situ zymography; assay type: functional, organism-based
Mus musculus [11] = experiment: Inhibition of MMP8 activity in db/db BKS.Cg-Dock7m+/+ Lepr db/J mouse model of full-thickness excision using DQ-collagen substrate at 50 ug/wound/day for 14 days dosed topically 1 day after wound creation by in-situ zymography; assay type: functional, organism-based; method in brief: as §2
[12] = biological target: T1, Interstitial collagenase (Homo sapiens); experiment: Inhibition of human recombinant MMP1 catalytic domain using Mca-Lys-Pro-Leu-Gly-Leu-Dpa-Ala-Arg-NH2 substrate; method in brief: as §1
Salmonella typhimurium = experiment: Mutagenicity in Salmonella typhimurium by Ames test; assay type: toxicity, organism-based; conditions: salmonella enterica subsp. enterica serovar typhimurium
[13] = AUC in C57BLKS/6J db/db mouse plasma at 2 mg/kg, iv dosed as single administration by UPLC-MRM analysis; assay type: ADME, organism-based
[14] = AUC in C57BLKS/6J db/db mouse plasma at 2 mg/kg applied topically to wounds as single administration by UPLC-MRM analysis; assay type: ADME, organism-based; conditions: topical or ocular
Mus musculus [15] = experiment: Induction of wound healing in db/db BKS.Cg-Dock7m+/+ Lepr db/J mouse model of full-thickness excision at 50 ug/wound/day for 7 days dosed topically 1 day after wound creation; assay type: functional, organism-based; method in brief: as §2
Mus musculus [16] = experiment: Reduction in ROS generation in db/db BKS.Cg-Dock7m+/+ Lepr db/J mouse model of full-thickness excision at 50 ug/wound/day for 3 days dosed topically 1 day after wound creation by L-012 dye based assay; assay type: functional, organism-based
Method in brief: (§3)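 Wounded db/db mice dosed topically with 50 µg/wound/day or water vehicle; on days 1, 2, 3 and 7 post-wounding, anaesthetised with 2% isoflurane, injected ip with 200 µL L-012 (5 mg/mL in PBS), and bioluminescence imaged immediately at 5-min intervals; n = 3/group/time point.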

Mus musculus [17] = experiment: Reduction in ROS generation in db/db BKS.Cg-Dock7m+/+ Lepr db/J mouse model of full-thickness excision at 50 ug/wound/day for 7 days dosed topically 1 day after wound creation by L-012 dye based assay; assay type: functional, organism-based; method in brief: as §3
Mus musculus [18] = experiment: Reduction in NFkappaB p65 protein levels generation in db/db BKS.Cg-Dock7m+/+ Lepr db/J mouse model of full-thickness excision at 50 ug/wound/day for 1 day dosed topically 1 day after wound creation by ELISA; assay type: functional, organism-based
Mus musculus [19] = experiment: Reduction in NFkappaB p65 protein levels generation in db/db BKS.Cg-Dock7m+/+ Lepr db/J mouse model of full-thickness excision at 50 ug/wound/day for 2 days dosed topically 1 day after wound creation by ELISA; assay type: functional, organism-based
Mus musculus [20] = experiment: Reduction in NFkappaB p65 protein levels generation in db/db BKS.Cg-Dock7m+/+ Lepr db/J mouse model of full-thickness excision at 50 ug/wound/day for 7 days dosed topically 1 day after wound creation by ELISA; assay type: functional, organism-based
Mus musculus [21] = experiment: Reduction in NFkappaB p65 protein levels generation in db/db BKS.Cg-Dock7m+/+ Lepr db/J mouse model of full-thickness excision assessed as p65 AUC level at 50 ug/wound/day for 7 days dosed topically 1 day after wound creation by ELISA (reference value: 834 +/- 121 ug/mg.day); assay type: functional, organism-based
in vivo = conditions: C57BLKS/6J db/db, mouse, plasma, topical or ocular, 2 mg/kg

Sequence of Stromelysin-1 (Homo sapiens) (P08254 100-477 limits assumed): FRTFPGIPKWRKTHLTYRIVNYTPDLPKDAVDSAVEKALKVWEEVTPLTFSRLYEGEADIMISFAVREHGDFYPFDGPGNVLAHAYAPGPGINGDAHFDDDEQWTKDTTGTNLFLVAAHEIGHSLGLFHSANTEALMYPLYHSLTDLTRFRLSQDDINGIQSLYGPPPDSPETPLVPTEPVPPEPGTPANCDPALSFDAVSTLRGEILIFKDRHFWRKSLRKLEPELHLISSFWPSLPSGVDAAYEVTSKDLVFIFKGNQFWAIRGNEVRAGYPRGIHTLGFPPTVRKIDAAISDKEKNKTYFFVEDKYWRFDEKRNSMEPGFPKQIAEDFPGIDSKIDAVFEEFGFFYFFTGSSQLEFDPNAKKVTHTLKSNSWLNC
Sequence of 72 kDa type IV collagenase (P08253 whole entry, the tested form may be a part): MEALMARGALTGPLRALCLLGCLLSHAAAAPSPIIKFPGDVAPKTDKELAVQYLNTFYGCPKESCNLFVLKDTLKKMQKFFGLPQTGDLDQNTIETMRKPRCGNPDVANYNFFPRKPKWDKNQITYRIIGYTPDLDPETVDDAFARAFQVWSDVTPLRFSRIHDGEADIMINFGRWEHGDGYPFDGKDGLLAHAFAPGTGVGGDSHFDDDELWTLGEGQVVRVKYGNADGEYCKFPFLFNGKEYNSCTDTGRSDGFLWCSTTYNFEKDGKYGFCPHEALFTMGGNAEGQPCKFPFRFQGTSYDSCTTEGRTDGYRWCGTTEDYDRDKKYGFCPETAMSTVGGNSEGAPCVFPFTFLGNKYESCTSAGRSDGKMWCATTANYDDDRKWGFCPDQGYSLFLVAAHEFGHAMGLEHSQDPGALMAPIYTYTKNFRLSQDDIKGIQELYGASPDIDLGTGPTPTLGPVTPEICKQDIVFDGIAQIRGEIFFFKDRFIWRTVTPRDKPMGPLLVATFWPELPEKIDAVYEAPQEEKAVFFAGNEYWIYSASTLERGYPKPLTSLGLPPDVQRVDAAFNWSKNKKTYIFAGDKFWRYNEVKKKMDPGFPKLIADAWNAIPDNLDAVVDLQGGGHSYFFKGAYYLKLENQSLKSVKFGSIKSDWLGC

SMILES | inhibition [1] [%] | Ki [2] [µM] | inhibition [3] [%] | inhibition [4] [%] | Ki [5] [µM] | inhibition [6] [%] | inhibition [7] [%] | Activity (Mus musculus [8]) | Activity (Mus musculus [9]) | inhibition (Mus musculus [10]) | inhibition (Mus musculus [11]) | further results
NCc1ccc(Oc2ccc(S(=O)(=O)C[C@@H]3CS3)cc2)cc1 | 24 | 0.037 | 22 | 15 | 0.053 | 25 | 5 | inactive | Active | Active | Active | 
NCc1ccc(Oc2ccc(S(=O)(=O)CC3CS3)cc2)cc1 (racemic) | 4 |  | 23 | 1 |  | 31 | 14 | inactive | Active | Active | Active | 
O=S(=O)(CC1CS1)c1ccc(Oc2ccc(O)cc2)cc1 (stereo not drawn) |  |  |  |  |  |  |  |  |  |  |  | A0.5 [12]: Nottraceable
Cl.NCc1ccc(Oc2ccc(S(=O)(=O)C[C@H]3CS3)cc2)cc1 | 22 | 0.127 | 37 | 20 | 0.119 | 41 | 13 | Active | Active | Active | inactive | Activity (Salmonella typhimurium): Non-Toxic; AUC [13]: 0.583 µM·h; AUC [14]: 0.0217 µM·h; Activity (Mus musculus [15]): Active; Activity (Mus musculus [16]): Active; Activity (Mus musculus [17]): Active; Activity (Mus musculus [18]): Active; Activity (Mus musculus [19]): Active; Activity (Mus musculus [20]): Active; AUC (Mus musculus [21]): 492 µg/mg/day; bioavailability (in vivo): 3.7%
